The values below come from ChEMBL document CHEMBL4304819, “Natural product pectolinarigenin exhibits potent anti-metastatic activity in colorectal carcinoma cells in vitro and in vivo” (2019).

The subject of experiment [1] is CT26. Briefly: Antimetastatic activity against ip dosed mouse CT26 cells allografted in Balb/c mouse assessed as reduction in number of tumour nodules administered daily for 14 days starting from 6 days post implantation. The format is functional, organism-based. In short, it runs like this: (§1)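 Female BALB/c mice (6–8 weeks) injected ip with 5 × 10^5 CT26 cells; from day 6, randomized (eight per group) to ip vehicle, 25 or 50 mg/kg once daily for 14 days. Abdominal circumference and body weight every 3 days; abdominal nodules counted by eye and weighed; spleens assessed; paraffin tumour sections immunostained (Ki-67, MMP-9, p-Stat3) with DAB detection.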

The subject of experiment [2] is CT26. The experiment is described as follows: Induction of apoptosis in mouse CT26 cells assessed as nuclear fragmentation up to 40 uM after 48 hrs by Hoechst 33258 staining-based fluorescent microscopic analysis. Format: functional, cell-based. In short, it runs like this:
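CT26 cells plated at 1–2 × 10^5 per well on 18-mm coverslips in six-well plates for 24 h, then treated 48 h with PEC. Washed in cold PBS, fixed 15 min in 4% paraformaldehyde, stained with Hoechst 33258 (5 μg/ml). Nuclear morphology viewed by fluorescence microscopy (10×); positive cells counted, mean ± SD of three experiments.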

Experiment [3] concerns CT26. Briefly: Antiinvasive activity against mouse CT26 cells after 48 hrs by crystal violet staining based light microscopic analysis. The format is functional, cell-based. The gist of the method:
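Transwell membrane upper surface coated with Matrigel diluted 1:5 in serum-free medium. 5 × 10^4 cells in serum-free medium in upper part, 10% FBS medium below, treated with various concentrations for 48 h. Non-invading cells removed; underside cells fixed in methanol, stained with 0.5% crystal violet, counted by light microscopy; expressed as % inhibition versus untreated.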

Experiment [4] concerns HCT-116. The experiment is described as follows: Inhibition of colony formation in human HCT116 cells assessed as reduction in size of colonies up to 40 uM incubated for 24 hrs supplemented with fresh medium containing compound every 3 days for 12 days by crystal violet staining-based microscopic analysis. The format is functional, cell-based. The gist of the method:
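400–800 cells per well seeded in 6-well plates; after 24 h, PEC (0–40 μM) added. Medium with or without compound replaced every three days for 12 days. Colonies washed in cold PBS, fixed in methanol, stained 15 min with 0.5% crystal violet and counted under a microscope. Mean ± SD of three experiments.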

Experiment [5] deals with CT26. The experiment is described as follows: Antimetastatic activity against mouse CT26 cells allografted in Balb/c mouse assessed as decrease in CD11b-positive/Gr1-positive myeloid cells level in tumour at 25 mg/kg, ip administered daily for 14 days starting from 6 days post implantation flow cytometric analysis (reference value: 10 %). The format is functional. On the set-up: scale not given: the % may be the effect or the level left. (Flow cytometry measures light scatter and fluorescence of single cells or particles in a stream.)

For experiment [6], the system named is CT26. The experiment is described as follows: Induction of apoptosis in mouse CT26 cells assessed as necrotic cells at 40 uM after 48 hrs by Annexin V-FITC/propidium iodide staining-based flow cytometric analysis (reference value: 1.80 %). The format is functional. The gist of the method: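 CT26 cells seeded at 1–2 × 10^5 per well in six-well plates for 24 h, then exposed to PEC (0–40 μM) for 24 or 48 h. Cells harvested, washed twice in cold PBS, stained with Annexin V-FITC/PI and read by flow cytometry. Early apoptotic = Annexin V+ only; late apoptotic = Annexin V+/PI+. Mean ± SD of three experiments.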

Experiment [7] concerns CT26. The experiment is described as follows: Antimetastatic activity against mouse CT26 cells allografted in Balb/c mouse assessed as reduction in splenomegaly at 25 to 50 mg/kg, ip administered daily for 14 days starting from 6 days post implantation. Format: functional, organism-based. In short, it runs like this:
as §1

The test system of experiment [8] is CT26. Briefly: Antimetastatic activity against mouse CT26 cells allografted in Balb/c mouse assessed as decrease in CD11b-positive/Gr1-positive myeloid cells level in peripheral blood at 50 mg/kg, ip administered daily for 14 days starting from 6 days post implantation flow cytometric analysis (reference value: 33.2 %). On the set-up: scale not given: the % may be the effect or the level left. Format: functional.

Experiment [9] concerns HCT-116. Briefly: Induction of apoptosis in human HCT116 cells assessed as increase in Bax protein expression up to 40 uM after 48 hrs by Western blot analysis. The format is functional, cell-based. In short, it runs like this:
(§2)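 Cells treated 48 h at 0, 10, 20 and 40 μM, washed in cold PBS, lysed in RIPA; protein equalized by Lowry assay, resolved by SDS-PAGE, transferred to PVDF, blocked 1 h at 37 °C, primary antibody overnight at 4 °C, secondary 1 h, ECL detection, densitometry. β-actin loading control.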

The test system of experiment [10] is CT26. Briefly: Antimetastatic activity against mouse CT26 cells allografted in Balb/c mouse assessed as inhibition of MMP -9 protein expression in tumour tissue at 25 to 50 mg/kg, ip administered daily for 14 days starting from 6 days post implantation by immunohistochemical analysis. Format: functional, organism-based. The gist of the method: as §1
The test system of experiment [11] is CT26. The experiment is described as follows: Antimetastatic activity against mouse CT26 cells allografted in Balb/c mouse assessed as increase in infiltration of CD8+ T cells in blood at 50 mg/kg, ip administered daily for 14 days starting from 6 days post implantation flow cytometric analysis (reference value: 1.35 %). Format: functional.
Experiment [12] deals with HCT-116. Briefly: Antiproliferative activity against human HCT116 cells assessed as reduction in cell viability up to 40 uM by MTT assay. Format: functional, cell-based. To be noted: TDE = time-dependent effect. The gist of the method: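 Exponentially growing cells (2–6 × 10^3 per well) seeded in 96-well plates for 24 h, then exposed to 0, 2.5, 5, 10, 20, 40 µM for 24, 48 and 72 h. MTT (5 mg/mL stock) added 2–4 h at 37 °C; formazan dissolved in DMSO, absorbance at 570 nm. Three independent experiments.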
On the technique in general: Tetrazolium dyes change colour on reduction, which living cells bring about.

Experiment [13] relates to HCT-116. The experiment is described as follows: Induction of apoptosis in human HCT116 cells assessed increase in Bax/Bcl2 protein ratio up to 40 uM after 48 hrs by Western blot analysis. The format is functional, cell-based. The gist of the method:
as §2

Experiment [14] relates to HCT-116. The experiment is described as follows: Induction of apoptosis in human HCT116 cells assessed as viable cells at 40 uM after 48 hrs by Annexin V-FITC/propidium iodide staining-based flow cytometric analysis (reference value: 86.7 %). Format: functional. To be noted: HCT-116, 48 h, read-out: Activity. The gist of the method: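 Cells (1–2 × 10^5 per well) seeded in six-well plates 24 h, treated at 0–40 μM for 24 h or 48 h, harvested, washed twice in cold PBS, stained with Annexin V-FITC/PI and analysed by flow cytometry; early (Annexin V only) and late (Annexin V and PI) apoptotic fractions quantified; three experiments.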

Experiment [15] has as its system CT26. Briefly: Induction of apoptosis in mouse CT26 cells assessed as decrease in pro-caspase-3 expression up to 40 uM after 48 hrs by Western blot analysis. The format is functional, cell-based. The gist of the method:
as §2
Background: Immunoblotting shows a protein as a band on a membrane.

The target in experiment [16] is Signal transducer and activator of transcription 3 (Mus musculus) (UniProt P42227). Briefly: Antitumor activity against mouse CT26 cells allografted in Balb/c mouse assessed as inhibition of STAT3 phosphorylation in tumour tissue at 25 to 50 mg/kg, ip administered daily for 14 days starting from 6 days post implantation by immunohistochemical analysis. The format is organism-based. The gist of the method: as §1

Experiment [17] concerns CT26. Briefly: Antimetastatic activity against mouse CT26 cells allografted in ip dosed Balb/c mouse assessed as decrease in CD11b-positive/Gr1-positive myeloid cells level in peripheral blood administered daily for 14 days starting from 6 days post implantation by flow cytometric analysis. Format: functional, organism-based.
Experiment [18] addresses Signal transducer and activator of transcription 3 (Homo sapiens) (UniProt P40763). The experiment is described as follows: Inhibition of STAT3 phosphorylation in human HCT116 cells after 48 hrs by Western blot analysis. The format is cell-based. The gist of the method:
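HCT116 cells treated 48 h with PEC at 0, 10, 20 and 40 μM, lysed in RIPA. Equal protein by Lowry, SDS-PAGE, PVDF transfer. Block 1 h at 37 °C, anti-Stat3 and anti-p-Stat3 Tyr705 overnight at 4 °C, secondary 1 h, ECL. β-actin loading control; bands quantified by densitometry.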

Activity calls are given as the source filed them. The rule behind the calls is not given here.

Signal transducer and activator of transcription 3 (Homo sapiens), sequence (P40763 whole entry): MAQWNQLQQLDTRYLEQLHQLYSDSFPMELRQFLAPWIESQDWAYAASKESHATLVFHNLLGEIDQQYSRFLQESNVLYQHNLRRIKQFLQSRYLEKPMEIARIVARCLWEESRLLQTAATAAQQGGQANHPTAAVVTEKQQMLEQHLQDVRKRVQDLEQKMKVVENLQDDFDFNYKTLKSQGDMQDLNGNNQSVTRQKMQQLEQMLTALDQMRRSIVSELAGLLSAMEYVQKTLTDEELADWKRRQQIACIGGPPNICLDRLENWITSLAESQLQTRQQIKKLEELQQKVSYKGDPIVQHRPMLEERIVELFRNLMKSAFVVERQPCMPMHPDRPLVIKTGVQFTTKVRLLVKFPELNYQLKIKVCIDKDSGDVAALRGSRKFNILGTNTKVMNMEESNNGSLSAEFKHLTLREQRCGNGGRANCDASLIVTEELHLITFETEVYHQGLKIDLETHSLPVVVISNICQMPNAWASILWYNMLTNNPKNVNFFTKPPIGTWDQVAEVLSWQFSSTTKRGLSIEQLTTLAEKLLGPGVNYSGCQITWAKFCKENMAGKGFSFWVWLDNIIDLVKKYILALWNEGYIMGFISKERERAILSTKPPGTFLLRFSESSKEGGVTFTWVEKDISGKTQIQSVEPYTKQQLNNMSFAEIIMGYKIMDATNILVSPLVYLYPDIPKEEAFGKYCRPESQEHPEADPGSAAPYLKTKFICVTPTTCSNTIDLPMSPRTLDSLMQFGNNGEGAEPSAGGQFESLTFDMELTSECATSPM
Signal transducer and activator of transcription 3 (Mus musculus), sequence (P42227 whole entry): as the sequence (P40763 whole entry) above, with E760D counted along it

As to `COc1ccc(-c2cc(=O)c3c(O)c(OC)c(O)cc3o2)cc1` [PECTOLINARIGENIN], the Activity result in the experiment with CT26 [1] was “Dose-dependent effect”; in the experiment on CT26 [5], 7.4%; in the experiment with CT26 [6] it was 3.09%; with CT26 [8], 20.4%; with CT26 [11], 4.17%; in the experiment with CT26 [17], “Dose-dependent effect”. In addition, the result in the experiment on CT26 [2], with CT26 [7], in the experiment on HCT-116 [9], with HCT-116 [13] and in the experiment on CT26 [15] was Active. In addition, the inhibition result was “Dose-dependent effect” in the experiment on CT26 [3], “Tde” in the experiment with HCT-116 [12] and “Dose-dependent effect” in experiment [18]. Also, the inhibition result (with HCT-116 [4]; in the experiment on CT26 [10]; in experiment [16]) was “Active” each time. The viability at 40 µM in the experiment on HCT-116 [14] stood at 73.7%.
